The source of these data is ChEMBL document CHEMBL4196235, “SAR of 4-Alkoxybenzoic Acid Inhibitors of the Trypanosome Alternative Oxidase” (ACS Med Chem Lett, 2018).

Series [1] concerns Trypanosoma brucei brucei. The series can be described thus: Antiparasitic activity against bloodstream trypomastigote stage of wild type Trypanosoma brucei brucei Lister 427 after 48 hrs in presence of glycerol by resazurin dye based fluorescence assay. The format is functional. Particulars: Lister 427, 48 h. The procedure, abridged:
(§1)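 Bloodstream trypomastigotes of T. b. brucei s427 (wild type) were tested, both with and without glycerol. EC50 values are the mean of 3 experiments ± SEM.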
For orientation: The colour change of resazurin is a common sign of viable cells or microbes.

In series [2] the test system is Trypanosoma brucei brucei. The series can be described thus: Antiparasitic activity against bloodstream trypomastigote stage of wild type Trypanosoma brucei brucei Lister 427 after 48 hrs by resazurin dye based fluorescence assay. In kind it is functional, organism-based. Particulars: Lister 427, 48 h. The essentials:
as §1

Series [3] addresses T1, Alternative oxidase, mitochondrial (Trypanosoma brucei brucei, UniProt Q26710). Kind of series: Binding affinity to recombinant Trypanosoma brucei brucei 427 alternative oxidase expressed in Escherichia coli BL21 cells using ubiquinol-1 as substrate by spectrophotometric method.
In series [4] the test system is Trypanosoma brucei brucei. Kind of series: Resistance factor, ratio of EC50 for diminazene, pentamidine and melaminophenyl arsenical-resistant bloodstream trypomastigote stage of Trypanosoma brucei brucei B48 harboring TbAT1 deletions to EC50 for bloodstream trypomastigote stage of wild-type Trypanosoma brucei brucei Lister 427. The format is functional.
Series [5] in a line: Selectivity index, ratio of CC50 for HEK293T cells to EC50 for bloodstream trypomastigote stage of wild type Trypanosoma brucei brucei Lister 427. In kind it is toxicity. Particulars: human; read-out: Ratio CC50/EC50. The procedure, abridged:
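The selectivity index was calculated as CC50 in HEK cells divided by EC50 against wild-type T. b. brucei s427 bloodstream trypomastigotes.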

The subject of series [6] is Trypanosoma brucei brucei. Kind of series: Resistant factor, ratio of EC50 for bloodstream trypomastigote stage of wild-type Trypanosoma brucei brucei Lister 427 assessed as inhibition of respiration in presence of glycerol to EC50 for bloodstream trypomastigote stage of wild-type Trypanosoma brucei brucei Lister 427 assessed as inhibition of respiration in absence of glycerol. The format is functional.

A short description of series [7]: Selectivity index, ratio of CC50 for HEK293T cells to EC50 for pentamidine-resistant bloodstream trypomastigote stage of Trypanosoma brucei brucei harboring AQP1 to 3 deletions. The format is toxicity. Particulars: human; read-out: Ratio CC50/EC50.
The target of series [8] is T1, Alternative oxidase, mitochondrial. Kind of series: Inhibition of recombinant Trypanosoma brucei brucei alternative oxidase using ubiquinol-1 as substrate incubated for 2 mins followed by substrate addition by spectrophotometric method. The essentials:
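The assay measured inhibition of the ubiquinol oxidase activity of purified recombinant ∆MTS-TAO from T. b. brucei.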

Series [9] can be described thus: Cytotoxicity against HEK293T cells after 30 hrs by resazurin dye based fluorescence assay. In kind it is cell-based, HEK-293T. Particulars: human. The procedure, abridged:
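Cytotoxicity was measured on human embryonic kidney (HEK) cells and reported as CC50. Values are the mean of 3 experiments ± SEM.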

Series [10] concerns Trypanosoma brucei brucei. Kind of series: Antiparasitic activity against bloodstream trypomastigote stage of wild type Trypanosoma brucei brucei Lister 427 at 100 uM after 48 hrs by resazurin dye based fluorescence assay. In kind it is functional, organism-based.
A short description of series [11]: Dissociation constant, pKa of the compound. The format is physicochemical.

Molecules are shown by their SMILES. Values after ≈ are worked out from the molar mass of the structure shown. Active and inactive are the calls of the source. The rule behind the calls is not given here.

T1 sequence (Q26710 whole entry): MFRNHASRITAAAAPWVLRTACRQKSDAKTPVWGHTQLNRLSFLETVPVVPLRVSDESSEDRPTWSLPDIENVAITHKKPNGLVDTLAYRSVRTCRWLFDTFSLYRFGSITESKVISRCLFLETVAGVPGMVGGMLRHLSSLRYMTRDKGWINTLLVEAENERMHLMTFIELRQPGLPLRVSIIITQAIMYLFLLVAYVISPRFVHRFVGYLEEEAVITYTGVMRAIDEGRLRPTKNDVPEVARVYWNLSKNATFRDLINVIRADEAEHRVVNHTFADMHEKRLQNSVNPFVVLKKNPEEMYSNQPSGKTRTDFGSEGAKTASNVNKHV

For orientation: MIC means the lowest concentration that inhibits growth of the organism. On to `C/C(=C\Cc1c(O)c(Cl)c(C)c(C=O)c1O)CC/C=C(\C)[C@@H]1CC(=O)C(C)(C)O1` [ASCOFURANONE], for which the MIC in series [1] came out at 0.03 µM; in series [2], 250 µM (≈ 105 µg/mL).

The Ki is a measure of affinity in units of concentration, obtained from inhibition or displacement. As for `CC(C)=CCOc1ccc(C(=O)O)c(O)c1`, the Ki in [3] worked out at 5000 nM.

The term IC50 denotes the concentration needed to halve the response being measured. For orientation: CC50 means the concentration giving 50% cytotoxicity. Read a low CC50 as harm at low concentration. What is called EC50 is the concentration needed to bring the measured effect to its halfway point. A low value points to greater potency. For the molecule `Cc1cc(OCCCCCCCCCCCCC[P+](c2ccccc2)(c2ccccc2)c2ccccc2)cc(O)c1C(=O)O.[Br-]`, the “Ratio EC50” value in series [4] and in series [6] was under 1 in each case. For the same molecule, the selectivity ratio in series [5] is 64; in series [7], 230. In addition, the IC50 in series [8] came to 4.2 nM. The same molecule came in with a CC50 at 30 h in [9] of 830 nM. In [2], this molecule displayed an EC50 of 13 nM.

The pKa is the pH at which an ionisable group is half protonated. Low readings indicate a group that gives up its proton readily, high ones a group that holds its proton tightly. As to `C/C(=C\CO)CC/C=C(\C)COc1ccc(C(=O)O)c(C)c1`, in series [10], the outcome was inactive. In series [11], this molecule showed a pKa of under 5. The “Ratio EC50” value in series [4] is on record as under 1. Moreover, the IC50 in series [8] was found to be 920 nM.
